Several values for one entry are separate records, joined by “and”; a condition that tells them apart may be missing. Equal values may be shown once.
Test system: U2OS
Assay: Multiplex assay against U2OS
Format: toxicity, cell-based
Conditions: human
Outline: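 At seeding, live cells were stained with Hoechst33342, BioTracker Green Microtubule Cytoskeleton Dye, MitoTracker Red and Annexin V Alexa Fluor 680. After compound addition they were imaged on a CQ1 microscope at 37°C and 5% CO2, and CellPathfinder machine-learning gating sorted them into Hoechst high-intensity objects or normal cells, with normal cells further split into healthy, pyknosed or fragmented nuclei and pyknosed cells into mitotic or apoptotic. Tubulin, mitochondrial-mass and membrane-permeability phenotypes are given as per cents of cells with healthy nuclei.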

[1] = 12 h, 1 µM, compound concentration 1 uM
[2] = 12 h, 10 µM, compound concentration 10 uM
[3] = 24 h, 1 µM, compound concentration 1 uM
[4] = 24 h, 10 µM, compound concentration 10 uM
[5] = 48 h, 1 µM, compound concentration 1 uM
[6] = 48 h, 10 µM, compound concentration 10 uM

In the case of `Cc1c(C(=O)NCCCN(C)C)sc2ncnc(Nc3ccc(F)cc3OC(C)CF)c12` (centres undefined), the “Population Apoptotic (%)” value [1] is reported as 44.9% and 30.77%, the “Population Fragmented Nuclei (%)” value [1] is reported as 1.42% and 2.65% and the “Population Healthy Nuclei (%)” value [1] is reported as 84.66% and 80.13%. For the same compound, the “Population Hoechst High Intensity Objects (%)” value [1] was 0%, the “Population Membrane Permeable-Phenotype (%)” value [1] was 0.67% and 4.13% and the “Population Mitochondria Different-Phenotype (%)” value [1] was 0% and 15.7%. The “Population Mitotic Cells (%)” value [1] was 55.1% and 69.23%, the “Population Normal (%)” value [1] was 100% and the “Population Pyknosed Nuclei (%)” value [1] was 13.92% and 17.22%. For the same compound, the “Population Tubulin-Different-Phenotype (%)” value [1] was 2.68% and 0%, the “Total Cell Count” value [1] was 352 and 151 and the “Population Apoptotic (%)” value [2] was 33.33% and 29.55%. The “Population Fragmented Nuclei (%)” value [2] was 6.74% and 4.73%, the “Population Healthy Nuclei (%)” value [2] was 69.66% and 65.54% and the “Population Hoechst High Intensity Objects (%)” value [2] was 0%. The “Population Membrane Permeable-Phenotype (%)” value [2] was 10.97% and 18.56%, the “Population Mitotic Cells (%)” value [2] was 66.67% and 70.45% and the “Population Normal (%)” value [2] was 100%. The “Population Pyknosed Nuclei (%)” value [2] was 23.6% and 29.73%, the “Population Tubulin-Different-Phenotype (%)” value [2] was 31.61% and 29.9% and the “Population Apoptotic (%)” value [3] was 56% and 51.85%. The “Population Fragmented Nuclei (%)” value [3] was 3.61% and 5.17%, the “Population Healthy Nuclei (%)” value [3] was 85.77% and 79.31% and the “Population Hoechst High Intensity Objects (%)” value [3] was 0%. For the same compound, the “Population Membrane Permeable-Phenotype (%)” value [3] was 1.49% and 4.35%, the “Population Mitotic Cells (%)” value [3] was 44% and 48.15% and the “Population Normal (%)” value [3] was 100%. For the same compound, the “Population Pyknosed Nuclei (%)” value [3] was 10.62% and 15.52%, the “Population Tubulin-Different-Phenotype (%)” value [3] was 1.98% and 0% and the “Total Cell Count” value [3] was 471 and 174. The “Population Apoptotic (%)” value [4] was 35% and 38.46%, the “Population Fragmented Nuclei (%)” value [4] was 3.34% and 4.57% and the “Population Healthy Nuclei (%)” value [4] was 63.26% and 58.29%. For the same compound, the “Population Hoechst High Intensity Objects (%)” value [4] was 0%, the “Population Membrane Permeable-Phenotype (%)” value [4] was 3.96% and 12.75% and the “Population Mitotic Cells (%)” value [4] was 65% and 61.54%. For the same compound, the “Population Normal (%)” value [4] was 100%, the “Population Pyknosed Nuclei (%)” value [4] was 33.4% and 37.14% and the “Population Tubulin-Different-Phenotype (%)” value [4] was 59.08% and 40.2%. For the same compound, the “Total Cell Count” value [4] was 479 and 175, the “Population Apoptotic (%)” value [5] was 48.89% and 51.28% and the “Population Fragmented Nuclei (%)” value [5] was 4.16% and 5.07%. For the same compound, the “Population Healthy Nuclei (%)” value [5] was 85.73% and 80.8%, the “Population Hoechst High Intensity Objects (%)” value [5] was 0% and the “Population Membrane Permeable-Phenotype (%)” value [5] was 1.31% and 1.35%. For the same compound, the “Population Mitochondria Different-Phenotype (%)” value [5] was 0.13% and 8.52%, the “Population Mitotic Cells (%)” value [5] was 51.11% and 48.72% and the “Population Normal (%)” value [5] was 100%. For the same compound, the “Population Pyknosed Nuclei (%)” value [5] was 10.11% and 14.13%, the “Population Tubulin-Different-Phenotype (%)” value [5] was 2.1% and 0.45% and the “Population Apoptotic (%)” value [6] was 53.75% and 63.55%. For the same compound, the “Population Fragmented Nuclei (%)” value [6] was 4.47% and 3.47%, the “Population Healthy Nuclei (%)” value [6] was 48.42% and 34.68% and the “Population Hoechst High Intensity Objects (%)” value [6] was 0.19% and 1.14%. For the same compound, the “Population Membrane Permeable-Phenotype (%)” value [6] was 12.31% and 18.33%, the “Population Mitotic Cells (%)” value [6] was 46.25% and 36.45% and the “Population Normal (%)” value [6] was 99.81% and 98.86%. For the same compound, the “Population Pyknosed Nuclei (%)” value [6] was 47.11% and 61.85% and the “Population Tubulin-Different-Phenotype (%)” value [6] was 44.62% and 53.33%.
For `CC(C)(C)c1cc(NC(=O)Nc2ccc(-c3cn4c(n3)sc3cc(OCCN5CCOCC5)ccc34)cc2)no1` [QUIZARTINIB], the “Population Apoptotic (%)” value [1] was 48% and 78%, the “Population Fragmented Nuclei (%)” value [1] was 24% and 17% and the “Population Healthy Nuclei (%)” value [1] was 61% and 70%. The “Population Hoechst High Intensity Objects (%)” value [1] was 6% and 1%, the “Population Membrane Permeable-Phenotype (%)” value [1] was 13% and 6% and the “Population Mitochondria Different-Phenotype (%)” value [1] was 4% and 6%. For the same compound, the “Population Mitotic Cells (%)” value [1] was 51% and 21%, the “Population Normal (%)” value [1] was 93% and 98% and the “Population Pyknosed Nuclei (%)” value [1] was 14% and 11%. The “Population Tubulin-Different-Phenotype (%)” value [1] was 8% and 4%, the “Total Cell Count” value [1] was 213 and 119 and the “Population Apoptotic (%)” value [2] was 58% and 23%. The “Population Fragmented Nuclei (%)” value [2] was 30% and 11%, the “Population Healthy Nuclei (%)” value [2] was 47% and 65% and the “Population Hoechst High Intensity Objects (%)” value [2] was 13% and 6%. For the same compound, the “Population Membrane Permeable-Phenotype (%)” value [2] was 85% and 62%, the “Population Mitochondria Different-Phenotype (%)” value [2] was 26% and 33% and the “Population Mitotic Cells (%)” value [2] was 41% and 76%. The “Population Normal (%)” value [2] was 86% and 94%, the “Population Pyknosed Nuclei (%)” value [2] was 21% and 22% and the “Population Tubulin-Different-Phenotype (%)” value [2] was 76% and 54%. The “Total Cell Count” value [2] was 197 and 100, the “Population Apoptotic (%)” value [3] was 57% and 62% and the “Population Fragmented Nuclei (%)” value [3] was 25% and 15%. The “Population Healthy Nuclei (%)” value [3] was 56% and 72%, the “Population Hoechst High Intensity Objects (%)” value [3] was 2% and 0% and the “Population Membrane Permeable-Phenotype (%)” value [3] was 15% and 9%. For the same compound, the “Population Mitochondria Different-Phenotype (%)” value [3] was 8% and 4%, the “Population Mitotic Cells (%)” value [3] was 42% and 37% and the “Population Normal (%)” value [3] was 97% and 99%. For the same compound, the “Population Pyknosed Nuclei (%)” value [3] was 17% and 12%, the “Population Tubulin-Different-Phenotype (%)” value [3] was 7% and 5% and the “Total Cell Count” value [3] was 234 and 134. The “Population Apoptotic (%)” value [4] was 63% and 51%, the “Population Healthy Nuclei (%)” value [4] was 34% and 58% and the “Population Hoechst High Intensity Objects (%)” value [4] was 11% and 2%. For the same compound, the “Population Membrane Permeable-Phenotype (%)” value [4] was 55% and 40%, the “Population Mitochondria Different-Phenotype (%)” value [4] was 38% and 32% and the “Population Mitotic Cells (%)” value [4] was 36% and 48%. The “Population Normal (%)” value [4] was 88% and 97%, the “Population Pyknosed Nuclei (%)” value [4] was 30% and the “Population Tubulin-Different-Phenotype (%)” value [4] was 45% and 30%. The “Total Cell Count” value [4] was 195 and 96, the “Population Apoptotic (%)” value [5] was 60% and 73% and the “Population Fragmented Nuclei (%)” value [5] was 21% and 16%. For the same compound, the “Population Healthy Nuclei (%)” value [5] was 61% and 72%, the “Population Hoechst High Intensity Objects (%)” value [5] was 3% and 2% and the “Population Membrane Permeable-Phenotype (%)” value [5] was 7% and 9%. The “Population Mitochondria Different-Phenotype (%)” value [5] was 2% and 7%, the “Population Mitotic Cells (%)” value [5] was 39% and 26% and the “Population Normal (%)” value [5] was 96% and 97%. The “Population Pyknosed Nuclei (%)” value [5] was 16% and 10%, the “Population Tubulin-Different-Phenotype (%)” value [5] was 3% and 6% and the “Total Cell Count” value [5] was 297 and 180. For the same compound, the “Population Apoptotic (%)” value [6] was 72% and 56%, the “Population Fragmented Nuclei (%)” value [6] was 33% and 19% and the “Population Healthy Nuclei (%)” value [6] was 25% and 48%. For the same compound, the “Population Hoechst High Intensity Objects (%)” value [6] was 9% and 5%, the “Population Membrane Permeable-Phenotype (%)” value [6] was 41% and 35% and the “Population Mitochondria Different-Phenotype (%)” value [6] was 33%. For the same compound, the “Population Mitotic Cells (%)” value [6] was 27% and 43%, the “Population Normal (%)” value [6] was 90% and 94% and the “Population Pyknosed Nuclei (%)” value [6] was 40% and 32%. The “Population Tubulin-Different-Phenotype (%)” value [6] was 33% and 28% and the “Total Cell Count” value [6] was 219 and 98.

Reference: ChEMBL document CHEMBL5724801, “EUbOPEN Chemogenomics Library - Multiplex” (2024)
